The source of these data is ChEMBL document CHEMBL1122568, “Synthesis and anticonvulsant activity of some substituted lactams and amides” (J Med Chem, 1984).

Structures are written as SMILES.

Data set [1] relates to Mus sp. The data set is described as follows: (§1) Anticonvulsant activity was evaluated by rotarod toxicity test and was determined 30 min after subcutaneous administration. It counts as organism-based. The conditions noted are these: in vivo, sc, 0.5 h.
Data set [2] deals with Mus musculus. The data set is described as follows: Number of animals protected out of 1 was evaluated by rotarod toxicity test and was determined 30 min t 30 min after subcutaneous administration of >300 mg/kg. It counts as functional. (In the rotarod test animals must keep their balance on a rotating rod.)
The test system of data set [3] is Mus sp. Description: Anticonvulsant activity was evaluated by maximal electroshock induced convulsion test and was determined 30 min after subcutaneous administration. It counts as functional.
Data set [4] relates to Mus sp. The data set is described as follows: Number of animals protected out of 1 was evaluated by maximal electroshock induced convulsion test at 30 min after subcutaneous administration of >300 mg/kg. It counts as functional. The gist of the method: (§2)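 Preliminary screen in small groups of mice (1-4) at 30, 100 and 300 mg/kg. Protection against MES or scMet convulsions, or rotorod toxicity, was scored at 30 min and 4 h after dosing. The smallest dose giving activity was recorded for each test.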
(In the maximal electroshock model the usual endpoint is tonic extension of the hind limbs.)

Data set [5] relates to Mus musculus. Description: Number of animal protected out of 1 was evaluated by metrazole-induced convulsion test at 30 min after subcutaneous administration of >300 mg/kg. It is filed as functional. The method in brief:
as §2

The subject of data set [6] is Mus sp. The data set is described as follows: Anticonvulsant activity was evaluated by metrazole-induced convulsion test and was determined 30 min after subcutaneous administration. It is filed as functional. The gist of the method: (§3)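 Secondary evaluation in mice. Compound was given intraperitoneally in 30% polyethylene glycol 400. Median effective dose (ED50) was determined against maximal electroshock (MES) or subcutaneous Metrazol (scMet) convulsions. Median toxic dose (TD50) was determined by the rotorod test. All were read 30 min after dosing.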

The test system of data set [7] is Mus musculus. The data set is described as follows: Anticonvulsant activity was evaluated by rotarod toxicity test and was determined 30 min after administration. It counts as organism-based. To be noted: in vivo, 0.5 h. The gist of the method:
as §3

For data set [8], the system named is Mus sp. The data set is described as follows: Number of animals protected out of 4 was evaluated by rotarod toxicity test and was determined 30 min t 30 min after subcutaneous administration of >300 mg/kg. It is filed as functional. The method in brief:
as §2

The subject of data set [9] is Mus musculus. The data set is described as follows: Anticonvulsant activity was evaluated by metrazole-induced convulsion test after subcutaneous administration. It is filed as functional. To be noted: sc. The method in brief: as §3
For data set [10], the system named is Mus musculus. Description: Number of animals protected out of 4 was evaluated by maximal electroshock induced convulsion test at 30 min after subcutaneous administration of >300 mg/kg. It counts as functional. The gist of the method: as §2
Data set [11] concerns Mus musculus. Description: Anticonvulsant activity was evaluated by maximal electroshock induced convulsion test after subcutaneous administration. It is filed as functional. To be noted: sc.
Data set [12] is described as follows: Anticonvulsant activity was evaluated by rotarod toxicity test after subcutaneous administration. It counts as organism-based. The conditions noted are these: mouse, in vivo, sc.
Data set [13] relates to Mus musculus. The data set is described as follows: Number of animal protected out of 4 was evaluated by metrazole-induced convulsion test at 30 min after subcutaneous administration of >300 mg/kg. It counts as functional. The gist of the method: as §2
A short description of data set [14]: Anticonvulsant activity was evaluated by rotarod toxicity test after subcutaneous administration. It counts as organism-based. To be noted: mouse, in vivo, sc.
Data set [15] has as its system Mus musculus. The data set is described as follows: Number of animal protected out of 1 was evaluated by metrazole-induced convulsion test at 30 min after subcutaneous administration of 30 mg/kg. It is filed as functional. The gist of the method:
as §2

For data set [16], the system named is Mus musculus. The data set is described as follows: Number of animals protected out of 1 was evaluated by maximal electroshock induced convulsion test at 30 min after subcutaneous administration of 300 mg/kg. It is filed as functional. The method in brief: as §2
The test system of data set [17] is Mus musculus. Description: Anticonvulsant activity was evaluated by maximal electroshock induced convulsion test after subcutaneous administration. It is filed as functional. To be noted: sc.
Data set [18] can be described thus: as §1. It counts as organism-based. To be noted: mouse, in vivo, sc.

In the case of `CCOC(=O)NCCCC(O)(C(=O)OC)c1ccccc1` (centres undefined), the Activity was > 300 mg/kg in the data set with Mus sp. [1], >300 mg/kg in the data set with Mus sp. [3] and >300 mg/kg in the data set on Mus sp. [6]. In addition, the “No. of animals protected” value with Mus musculus [2], with Mus sp. [4] and with Mus musculus [5] was 0 each time.
Take `CCOC(=O)N1CCCC(N)(c2ccccc2)C1=O` (centres undefined): the Activity in the data set with Mus musculus [7], in the data set on Mus sp. [3] and with Mus sp. [6] was 300 mg/kg throughout. Further, the “No. of animals protected” value in the data set on Mus sp. [8] is 4; in the data set with Mus sp. [4] it was 1; in the data set with Mus musculus [5] it was 1.
Regarding `O=C1NCCCC1(O)c1ccccc1` (centres undefined), the Activity with Mus sp. [1] is > 300 mg/kg; in the data set with Mus sp. [3], >300 mg/kg; in the data set on Mus sp. [6] it was >300 mg/kg. Moreover, the “No. of animals protected” value in the data set on Mus sp. [8], with Mus sp. [4] and with Mus musculus [5] was 0 throughout.
Take `CCOC(=O)N1CCCC(Cl)(c2ccccc2)C1=O` (centres undefined): the Activity in the data set on Mus sp. [1] is > 300 mg/kg; in the data set with Mus sp. [3], >300 mg/kg; with Mus sp. [6], 300 mg/kg.
By ED50 is commonly meant the dose that gives a 50% effect, or the effect in half of the subjects. Read a high ED50 as weaker potency. As a reminder, the TD50 is the dose at which the toxic effect under study appears in half of the subjects. Read a high TD50 as lower toxicity. For `CCOC(=O)N1CCCC(OC)(c2ccccc2)C1=O` (centres undefined), the Activity in the data set with Mus sp. [1] was > 300 mg/kg; in the data set with Mus sp. [3], 300 mg/kg; with Mus sp. [6] it was 300 mg/kg. Moreover, the ED50 in the data set on Mus musculus [9] is 124 mg/kg; in the data set with Mus musculus [11] it was 225 mg/kg. Moreover, the “No. of animals protected” value in the data set with Mus musculus [10] is listed as 2; with Mus sp. [8], 0; with Mus musculus [5] it was 1. The TD50 in data set [12] is > 300 mg/kg.
For `O=C(CBr)OC1(c2ccccc2)CCCNC1=O` (centres undefined), the Activity with Mus musculus [7] is > 300 mg/kg; in the data set on Mus sp. [3] it was >300 mg/kg; with Mus sp. [6], 300 mg/kg.
The compound `CCCC(CCC)C(=O)O` [VALPROIC ACID] returned an ED50 with Mus musculus [9] of 149 mg/kg.
As for `CCC(O)(C(=O)NC)c1ccccc1` (centres undefined), the Activity in the data set on Mus sp. [1] was > 300 mg/kg; in the data set on Mus sp. [3], 300 mg/kg; with Mus sp. [6], >300 mg/kg. The “No. of animals protected” value in the data set on Mus sp. [8] worked out at 0; with Mus sp. [4], 1; with Mus musculus [5], 0.
In the case of `O=C(CCl)N1CCCC(O)(c2ccccc2)C1=O` (centres undefined), the results for the Activity with Mus sp. [1], in the data set with Mus sp. [3] and with Mus sp. [6] were > 300 mg/kg, >300 mg/kg and >300 mg/kg, respectively.
Consider `CN1CCCC(O)(c2ccccc2)C1=O` (centres undefined), for which the Activity was > 300 mg/kg in the data set on Mus musculus [7], 100 mg/kg with Mus sp. [3] and 300 mg/kg in the data set with Mus sp. [6]. For the same compound, the ED50 was 128 mg/kg with Mus musculus [9] and 84.4 mg/kg in the data set with Mus musculus [11]. Further, the entries for the “No. of animals protected” value with Mus musculus [13], in the data set with Mus sp. [8] and in the data set with Mus sp. [4] were 4, 0 and 1, respectively. This compound also displayed a TD50 in data set [12] of 350 mg/kg.
`CCCC(C)(COC(N)=O)COC(N)=O` [MEPROBAMATE]: the ED50 in the data set on Mus musculus [9] turned out to be 31.5 mg/kg; in the data set with Mus musculus [11], 120 mg/kg. The TD50 in [14] is 125 mg/kg.
For the compound `CCOC(=O)N1CCCC(c2ccccc2)C1=O` (centres undefined), the Activity was > 300 mg/kg with Mus sp. [1], >300 mg/kg in the data set with Mus sp. [3] and >300 mg/kg in the data set on Mus sp. [6]. Besides, the “No. of animals protected” value in the data set with Mus sp. [8], in the data set with Mus sp. [4] and in the data set with Mus musculus [5] was 0 throughout.
With `CCOC(=O)N1CCCC(OCC2CCCCC2)(c2ccccc2)C1=O` (centres undefined), the Activity is > 300 mg/kg in the data set with Mus sp. [1], >300 mg/kg in the data set on Mus sp. [3] and >300 mg/kg with Mus sp. [6]. The “No. of animals protected” value in the data set on Mus sp. [8], in the data set on Mus sp. [4] and with Mus musculus [5] was 0 in each case.
Consider `O=C(CCCl)NCc1ccccc1` [BECLAMIDE], for which the ED50 is 117 mg/kg in the data set on Mus musculus [9] and 185 mg/kg in the data set on Mus musculus [11]. Moreover, in data set [12], the TD50 amounted to 278 mg/kg.
For `CCOC(=O)N1CCCC(O)(c2ccccc2)C1=O` (centres undefined), the Activity is > 300 mg/kg in the data set with Mus sp. [1], 300 mg/kg in the data set with Mus sp. [3] and 30 mg/kg in the data set on Mus sp. [6]. For the same compound, the “No. of animals protected” value with Mus musculus [15] came to 1; in the data set with Mus sp. [8] it was 0; with Mus musculus [16] it was 1. Besides, the values for the ED50 in the data set on Mus musculus [9] and in the data set with Mus musculus [11] were 124 mg/kg and 132 mg/kg, respectively. Also, the TD50 in [12] was determined as 451 mg/kg.
In turn, `NC(=O)NC(=O)Cc1ccccc1` [PHENACEMIDE] came in with an ED50 with Mus musculus [17] of 87.3 mg/kg. Also, the TD50 in [14] amounted to 421 mg/kg.
As for `CCOC(=O)N(C)C(=O)C(CC)(OCc1ccccc1)c1ccccc1` (centres undefined), the Activity is > 300 mg/kg with Mus sp. [1], >300 mg/kg with Mus sp. [3] and >300 mg/kg with Mus sp. [6]. Besides, the “No. of animals protected” value in the data set with Mus musculus [2], in the data set on Mus sp. [4] and in the data set on Mus musculus [5] was 0 in each case.
With `CCCC(C)OC(=O)N1CCCC(O)(c2ccccc2)C1=O` (centres undefined), the Activity was > 300 mg/kg with Mus sp. [1], 300 mg/kg in the data set on Mus sp. [3] and 300 mg/kg with Mus sp. [6]. The “No. of animals protected” value in the data set with Mus musculus [13] stood at 1; in the data set with Mus sp. [8], 0; in the data set with Mus sp. [4], 1.
Regarding `CCOC(=O)N1CCCC(OC(C)=O)(c2ccccc2)C1=O` (centres undefined), the Activity with Mus musculus [7] was > 300 mg/kg; in the data set on Mus sp. [3] it was >300 mg/kg; with Mus sp. [6], >300 mg/kg. The “No. of animals protected” value with Mus sp. [8], with Mus sp. [4] and with Mus musculus [5] was 0 in each case.
As to `COC1(c2ccccc2)CCCNC1=O` (centres undefined), the values for the Activity in the data set on Mus sp. [1], in the data set with Mus sp. [3] and with Mus sp. [6] were 300 mg/kg, 100 mg/kg and 300 mg/kg, respectively. The compound also displayed a TD50 at 0.5 h in data set [18] of 239 mg/kg. The results for the ED50 in the data set with Mus musculus [9] and with Mus musculus [11] were 49.6 mg/kg and 121 mg/kg, respectively. Further, the “No. of animals protected” value came to 4 with Mus musculus [13], 4 in the data set with Mus sp. [8] and 1 in the data set on Mus sp. [4].
As for `CCC(OCc1ccccc1)(C(=O)NC)c1ccccc1` (centres undefined), the Activity with Mus sp. [1] is > 300 mg/kg; in the data set with Mus sp. [3], >300 mg/kg; with Mus sp. [6], >300 mg/kg. The “No. of animals protected” value with Mus sp. [8], in the data set with Mus sp. [4] and in the data set on Mus musculus [5] was 0 each time.
